Measured values of several laboratories.
Each line is one published result; the experiments were not run side by side. pIC50: −log10 of the molar value.
Effect on: cell growth or viability

`OCc1ccc(-c2nn(Cc3ccccn3)c3ccccc23)o1` gave a pIC50 of 6.52 (RBE; ATP luminescence).
The pIC50 of `CNC(=O)c1cc(Oc2ccc(NC(=O)Nc3ccc(Cl)c(C(F)(F)F)c3)cc2)ccn1` is reported as 4.80 (BEAS-2B; MTT; 24 h).
`O=C(O)c1nn(Cc2ccc(Cl)cc2Cl)c2ccccc12` gave a pIC50 of 3.59 (human Fibroblast; 48 h).
`Cc1nc2ccc(-c3ccc(F)cc3F)cc2c(O)c1C(=O)O` gave a pIC50 of at most 4.00 (MDA-MB-468; MTT; 48 h).
`OCc1ccc(-c2nn(Cc3ccncc3)c3cccnc23)o1` gave a pIC50 of 5.06 (RBE; ATP luminescence).
`Fc1ccc2c(-c3nnc(Cc4ccccc4)[nH]3)nn(Cc3ccc(Cl)cc3Cl)c2c1` gave a pIC50 of 3.23 (human Fibroblast; 48 h).
The pIC50 of `COc1cccc2c1C(=O)c1c(O)c3c(c(O)c1C2=O)C[C@@](O)(C(=O)CO)C[C@@H]3O[C@H]1C[C@H](N)[C@H](O)[C@H](C)O1` is reported as 7.67 (RBE; 96 h).
`COc1ccc(NC(=S)N/N=C/c2ccc(N3CCC(O)CC3)cc2)cc1` has a pIC50 of 4.76 (BEAS-2B; MTT; 24 h).
`FC(F)(F)c1ccc(-c2nnc(-c3nn(Cc4ccc(Cl)cc4Cl)c4ccccc34)o2)cc1` gave a pIC50 of 4.00 (human Fibroblast; 48 h).
With `OCc1ccc(-c2nn(Cc3ccccc3)c3ncccc23)o1` the pIC50 was 4.81 (RBE; ATP luminescence).
With `C/C(=N\c1nc(N)nc(/N=C(\C)c2c(O)c3ccccc3oc2=O)n1)c1c(O)c2ccccc2oc1=O` the pIC50 was 4.19 (BEAS-2B; MTT; 48 h).
`OC1CCN(c2ccc(/C=N/NC(=S)NCc3ccc(Cl)cc3)cc2)CC1` has a pIC50 of 4.87 (BEAS-2B; MTT; 24 h).
`c1ccc2c(c1)ncn2Cn1cncn1` gave a pIC50 of 3.58 (BEAS-2B; MTT; 24 h).
With `FC(F)(F)c1ccc(-c2noc(-c3nn(Cc4ccc(Cl)cc4Cl)c4ccccc34)n2)cc1` the pIC50 was 3.89 (human Fibroblast; 48 h).
`COc1cccc(Cn2nc(-c3ccc(CO)o3)c3ccccc32)c1` gave a pIC50 of 6.33 (RBE; ATP luminescence).
`CCOC(=O)c1c(C)nc2ccc(-c3ccc(OCc4ccccc4)c(F)c3)cc2c1O` gave a pIC50 of 5.70 (MDA-MB-468; MTT; 48 h).
`Cc1ccc(Cn2nc(-c3ccc(CO)o3)c3ccccc32)cc1` has a pIC50 of 5.77 (RBE; ATP luminescence).
`Cc1sc2c(c1C)C(c1ccc(Cl)cc1)=N[C@@H](CC(=O)NCCCCNC(=O)COc1cccc3c1C(=O)N(C1CCC(=O)NC1=O)C3=O)c1nnc(C)n1-2` (some centres unmarked) has a pIC50 of under 5.00 (KATO III; CCK-8; 72 h).
The pIC50 of `CC1c2ccccc2CCN1c1ccc(CO)c(Cl)c1` (centres unmarked) is reported as over 6.70 (RBE; ATP luminescence).
With `CC(=O)ON=C1C=CC(=C(C#N)c2ccccc2)C=C1` the IC50 was 20.3 µg/mL (human Fibroblast; MTT; 48 h).
